Measured values published in ChEMBL document CHEMBL1932927, “Synthesis and evaluation of platelet aggregation inhibitory activity of some 3-phenyl-pyrroloquinazolinones” (Eur J Med Chem, 2012).
pIC50: −log10 of the molar value. The source made the active and inactive calls. No cut-off for these calls is given here.

How the values were obtained:
Platelet [1] = assay: Antiplatelet activity against human platelets assessed as inhibition of thrombin-induced platelets aggregation at 8 uM pretreated 3 mins before compound addition by aggregometer analysis; type: functional, cell-based
Procedure, shortened: (§1)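 Platelets isolated by differential centrifugation and resuspended in Tris/Hepes basal buffer pH 7.4. Exposed to compound or DMSO vehicle for 3 min, then thrombin 40 mU/mL added. Initial aggregation rate (velocity) recorded from aggregation traces. Means of four separate determinations ± S.E.M.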

Platelet [2] = assay: Antiplatelet activity against human platelets assessed as inhibition of collagen-induced platelets aggregation at 8 uM pretreated 3 mins before compound addition by aggregometer analysis; type: functional, cell-based
Procedure, shortened: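 Washed platelets in basal buffer pH 7.4 (2-4 × 10⁸ cells/mL) preincubated 3 min with compound (8 µM) or DMSO, then stimulated with collagen […] (so in the source). Aggregation rate relative to vehicle control; means of 4 experiments ± S.E.M.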

[3] = Toxicity in human platelets assessed as LDH release at 4 uM after 1 hr; type: cell-based; conditions: platelet
Procedure, shortened: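 Platelets (2 × 10⁸ cells/mL) incubated 1 h at 37 °C with compound, then centrifuged 3 min at 3000 g. Supernatant LDH measured with 5 mM NADH and 50 mM pyruvate as OD decrease at 340 nm. Total LDH determined after 0.1% Triton X-100 lysis.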

Platelet [4] = assay: Decrease in thrombin-indcued cytosolic calcium level in human platelets at 2 uM treated 3 mins before thrombin challenge using fluorescent probe fura 2 by fluorescence assay; type: functional, cell-based
Procedure, shortened: (§2)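 Fura 2-loaded platelets in stirred thermostated cuvette; excitation 340/385 nm, emission 505 nm. Compound (2 µM) or DMSO added, thrombin 40 mU/mL given 1 min or 3 min later. Also run with 0.5 mM EGTA added 1 min before compound. Traces representative of three experiments.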

Homo sapiens [5] = species on record: Homo sapiens; assay: Inhibition of protein tyrosine kinase phosphorylation in human platelets at 2 uM by SDS/PAGE analysis
Procedure, shortened: (§3)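 Platelets at 300 × 10⁶ cells/mL in basal medium pretreated 3 min with 2 µM compound or DMSO, then left resting or stimulated with thrombin 40 mU/mL. Proteins run on 10% SDS/PAGE, blotted, probed with anti-phosphotyrosine PY20, detected by ECL. Actin immunoblot served as loading control. Four experiments.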

Platelet [6] = assay: Antiplatelet activity against human platelets assessed as inhibition of thrombin-induced platelets aggregation at >4 uM pretreated 3 mins before compound addition by aggregometer analysis; type: functional, cell-based
Platelet [7] = assay: Antiplatelet activity against human platelets assessed as inhibition of Ca2+-ionophore ionomycin-induced platelets aggregation at 2 to 8 uM pretreated 3 mins before compound addition by aggregometer analysis; type: functional, cell-based
Procedure, shortened: (§4)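 Washed platelets (ACD/apyrase/prostacyclin, differential centrifugation, resuspended in Tris/Hepes basal buffer pH 7.4, 2-4 × 10⁸ cells/mL) preincubated 3 min with test agent or DMSO. Then 20 nM PMA or ionomycin added. Maximal aggregation rate after agonist taken as 100% without compound. Means of 4 experiments ± S.E.M.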

Homo sapiens [8] = species on record: Homo sapiens; assay: Inhibition of protein tyrosine kinase phosphorylation in thrombin-stimulated human platelets at 2 uM treated 3 mins before thrombin challenge by SDS/PAGE analysis; procedure, shortened: as §3
Platelet [9] = assay: Increase in thrombin-indcued cytosolic calcium level in human platelets at 2 uM treated 1 min before thrombin challenge using fluorescent probe fura 2 by fluorescence assay; type: functional, cell-based; procedure, shortened: as §2
Platelet [10] = assay: Antiplatelet activity against human platelets assessed as inhibition of phorbol-ester-induced platelets aggregation at 2 to 8 uM pretreated 3 mins before compound addition by aggregometer analysis; type: functional, cell-based; procedure, shortened: as §4
[11] = Toxicity in human platelet assessed as cell viability at 4 uM after 4 to 6 hrs by alamar blue method; type: cell-based
Procedure, shortened: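 Platelet suspensions with 1 mM NaHCO3 and 0.2% BSA kept at 37 °C under 5% CO₂ with compound for 4-6 h. Viability read fluorimetrically by Alamar Blue reduction.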

Platelet [12] = assay: Increase in cytosolic calcium level in human platelets at 2 uM using fluorescent probe fura 2 by fluorescence assay; type: functional, cell-based
Procedure, shortened: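 Cytosolic Ca²⁺ monitored with fura 2 (excitation 340/385 nm, emission 505 nm) in stirred thermostated cuvette after 2 µM compound addition alone, versus DMSO vehicle. Representative of three experiments.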

[13] = (§5) Antiplatelet activity against human platelets assessed as inhibition of thrombin-induced platelets aggregation pretreated 3 mins before compound addition by aggregometer analysis; type: functional, cell-based; conditions: Platelet; procedure, shortened: as §1
Platelet [14] = assay: as §5; type: functional, cell-based; procedure, shortened: as §1

Row | Structure (SMILES) | inhibition (Platelet [1]) | inhibition (Platelet [2]) | also measured
1 | O=c1[nH]c(-c2ccccc2)nc2ccc3c(ccn3CC3CC3)c12 | Active | Active | 
2 | O=c1c(-c2ccccc2)c[nH]c2c1ccc1[nH]ccc12 | Active | Active | 
3 | CCn1ccc2c3c(=O)[nH]c(-c4ccc(OC)cc4)nc3ccc21 | Active | Active | 
4 | O=c1[nH]c(-c2ccccc2)nc2ccc3[nH]ccc3c12 | Active | Active | Activity [3]: Non-toxic; Activity (Platelet [4]): Active; inhibition (Homo sapiens [5]): inactive; inhibition (Platelet [6]): Active; inhibition (Platelet [7]): Active; inhibition (Homo sapiens [8]): Active; Activity (Platelet [9]): Active; inhibition (Platelet [10]): Active; Activity [11]: Toxic; Activity (Platelet [12]): Active; pIC50 [13]: 5.75; inhibition (Platelet [14]): Dose-dependent effect
5 | CCn1ccc2c3c(=O)[nH]c(-c4ccccc4)nc3ccc21 | Active | Active | 
6 | CCn1ccc2c3[nH]cc(-c4ccccc4)c(=O)c3ccc21 | Active | Active | 
7 | O=c1c(-c2ccccc2)c[nH]c2ccc3[nH]ccc3c12 | Active | Active | 
8 | CCn1ccc2c3c(=O)c(-c4ccccc4)c[nH]c3ccc21 | Active | Active | 
